Source: ChEMBL document CHEMBL4680120, “Novel anti-Alzheimer phenol-lipoyl hybrids: Synthesis, physico-chemical characterization, and biological evaluation” (Eur J Med Chem, 2020)
≈ marks a conversion by molar mass, not a printed value. Calls of active or inactive are those of the source. The calls are words filed in the database; no cut-off is given here.

What was measured:
SH-SY5Y [1] = assay: Neuroprotective activity against amyloid beta (1 to 42)-induced toxicity in human SH-SY5Y cells assessed as increase in cell viability at 1 to 250 mg/l measured after 48 hrs by LDH release assay; type: functional, cell-based; settings: dose 1-250 mg/L
How it was run: (§1)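 SH-SY5Y cells grown in DMEM/F12 with 10% FBS and differentiated with retinoic acid (10 μM), seeded at 1×10^4 per well and cultured 24 h. Cells were given hybrids at 1–250 mg/L with or without Aβ1-42 (20 μM) for 48 h. MTT (5 mg/mL) added for 4 h at 37°C, DMSO solubilization, read at 570/630 nm. LDH read at 450 nm. Five independent experiments.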

[2] = Stability in human plasma assessed as observed rate constant by HPLC analysis; type: ADME, cell-free
How it was run: (§2)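 Compound stock added to human plasma pre-warmed to 37°C and diluted with 0.02 M phosphate buffer (pH 7.4) to 80% plasma. 100 μL samples taken over time, quenched with 200 μL cold acetonitrile, centrifuged, and supernatant analyzed by HPLC. t½ and kobs are means of three experiments.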

[3] = Stability in simulated intestinal fluid at pH 6.8 assessed as relative difference measured after 180 mins in presence of pancreatin by HPLC analysis; type: ADME; settings: simulated gi fluid, pH 6.8, 3 h
How it was run: (§3)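 Incubation in simulated gastric fluid (pH 1.2, pepsin) or simulated intestinal fluid (pH 6.8, pancreatin). Aliquots deproteinized with ice-cold acetonitrile, centrifuged at 4°C and 12000 rpm for 10 min, filtered, analyzed by HPLC. RD% = (Ci − Cf)/Ci × 100. Stable if RD < 5%. Means of three experiments.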

[4] = Stability in simulated gastric fluid at pH 1.2 assessed as relative difference measured after 30 mins in presence of pepsin by HPLC analysis; type: ADME; settings: isolated protein, pH 1.2, 0.5 h; how it was run: as §3
[5] = Stability in simulated intestinal fluid at pH 6.8 assessed as relative difference measured after 15 mins in presence of pancreatin by HPLC analysis; type: ADME; settings: simulated gi fluid, pH 6.8, 0.25 h; how it was run: as §3
SH-SY5Y [6] = assay: Cytotoxicity against human SH-SY5Y cells assessed as reduction in cell viability at 1 to 250 mg/l measured after 48 hrs by MTT assay; type: cell-based; settings: dose 1-250 mg/L; how it was run: as §1
[7] = Stability in simulated gastric fluid at pH 1.2 assessed as relative difference measured after 15 mins in presence of pepsin by HPLC analysis; type: ADME; settings: isolated protein, pH 1.2, 0.25 h; how it was run: as §3
[8] = Solubility of compound in water by HPLC analysis; type: physicochemical
[9] = Stability in simulated intestinal fluid at pH 6.8 assessed as relative difference measured after 120 mins in presence of pancreatin by HPLC analysis; type: ADME; settings: simulated gi fluid, pH 6.8, 2 h; how it was run: as §3
[10] = Stability in simulated intestinal fluid at pH 6.8 assessed as relative difference measured after 30 mins in presence of pancreatin by HPLC analysis; type: ADME; settings: simulated gi fluid, pH 6.8, 0.5 h; how it was run: as §3
[11] = Half life in human plasma by HPLC analysis; type: ADME, cell-free; how it was run: as §2
[12] = Stability in simulated gastric fluid at pH 1.2 assessed as relative difference measured after 60 mins in presence of pepsin by HPLC analysis; type: ADME; settings: isolated protein, pH 1.2, 1 h; how it was run: as §3
SH-SY5Y [13] = assay: Neuroprotective activity against amyloid beta (1 to 42)-induced toxicity in human SH-SY5Y cells assessed as increase in cell viability at 1 to 250 mg/l measured after 48 hrs by MTT assay; type: functional, cell-based; settings: dose 1-250 mg/L; how it was run: as §1
[14] = Stability in simulated intestinal fluid at pH 6.8 assessed as relative difference measured after 60 mins in presence of pancreatin by HPLC analysis; type: ADME; settings: simulated gi fluid, pH 6.8, 1 h; how it was run: as §3

SMILES	Activity (SH-SY5Y [1])	K [2]	fold change (FC) [3]	fold change (FC) [4]	fold change (FC) [5]	Activity (SH-SY5Y [6])	fold change (FC) [7]	solubility [8]	fold change (FC) [9]	fold change (FC) [10]	half-life [11]	fold change (FC) [12]	Activity (SH-SY5Y [13])	fold change (FC) [14]
O=C(CCCCC1CCSS1)NCCNC(=O)Cc1ccc(O)c(O)c1 (centres undefined)	Active	0.031 h⁻¹	4.32%	0.99%	1.89%	Non-Toxic	0.63%	2690 µg/mL (≈ 6740 µM)	3.78%	2.17%	23.1 h	2.74%	Active	4.02%
O=C(CCCCC1CCSS1)NCCOCCOC(=O)Cc1ccc(O)c(O)c1 (centres undefined)	Active	0.32 h⁻¹	100%	63.52%	3.87%	Non-Toxic	45.21%	2480 µg/mL (≈ 5600 µM)	89.78%	45.89%	2.16 h	78.9%	Active	60.78%
COc1cc(/C=C/C(=O)NCCNC(=O)CCCCC2CCSS2)ccc1O (centres undefined)	Active	0.012 h⁻¹	4.8%	1.28%	2.52%	Non-Toxic	0.25%	23 µg/mL (≈ 54.2 µM)	4.15%	3.01%	57.4 h	3.45%	Active	5.2%
O=C(CCCCC1CCSS1)NCCCCNC(=O)Cc1ccc(O)c(O)c1 (centres undefined)	Active	0.479 h⁻¹	88.91%	37.63%	1.5%	Non-Toxic	10.37%	81 µg/mL (≈ 190 µM)	63%	20.44%	1.49 h	57.89%	Active	42.7%
COc1ccc(/C=C/C(=O)NCCCCNC(=O)CCCCC2CCSS2)cc1OC (centres undefined)	Active	0.019 h⁻¹	34.75%	8.23%	3%	Non-Toxic	4.67%		22.21%	3.64%	36.4 h	22.16%	Active	11.79%
